Measured values reported in ChEMBL document CHEMBL1130245, “Syntheses and photodynamic activities of novel trisulfonated zinc phthalocyanine derivatives” (1997).

Assays:
[1] = (§1) Light dose to inactivate 90% of mouse mammary tumor cells (EMT-6) incubated with 1 uM dye for a period of 1 hour.; format: functional
Outline: (§2)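 EMT-6 mouse mammary tumor cells, 15 × 10^3 per well, were grown overnight in Waymouth's with 15% FBS and incubated at 37 °C with dye at 1 µM in Waymouth's 1% FBS (1 h for line 1, 24 h for line 2). Cells were rinsed and exposed to 660-700 nm red light at 10 mW cm-2 (1.5-30 J cm-2). MTT read at 595 nm next day; LD90 extrapolated from survival curves; 8 replicates per light dose, ≥3 experiments.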

Mus musculus [2] = experiment: Medium edema caused with EMT-6 tumor at drug dose 5 umol kg e-1, at light dose 400 J cme-2, and at time period of 24 hr; ++ = Medium edema; format: functional, organism-based; conditions: tested as the Zn salt or complex
Outline: (§3)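 Male BALB/c mice (18-22 g), depilated; 2 × 10^5 EMT-6 cells implanted intradermally on each hind thigh; used 6-8 days later (tumors 3-5 mm diameter, 2-3 mm thick). Dye in PBS given iv (2-20 µmol kg-1); 24 or 48 h later one tumor illuminated with 650-700 nm xenon-lamp light, the other left as control. Edema scored 24 h post-PDT.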

Mus musculus [3] = organism: Mus musculus; experiment: Percent necrosis with EMT-6 Tumor in BALB/c mice at drug dose 5 umol kg e-1, at light dose 400 J cme-2, and at time period of 24 hr.; format: functional; outline: as §3
[4] = (§4) Light dose to inactivate 90% of mouse mammary tumor cells (EMT-6) incubated with 1 uM dye for a period of 24 hour.; format: functional; outline: as §2
Mus musculus [5] = organism: Mus musculus; experiment: Percent regression with EMT-6 Tumor in BALB/c mice at drug dose 5 umol kg e-1, at light dose 400 J cme-2, and at time period of 24 hr.
Mus musculus [6] = organism: Mus musculus; experiment: as §1; format: functional; conditions: tested as the Zn salt or complex; outline: as §2
Mus musculus [7] = experiment: Light […] edema caused with EMT-6 tumor at drug dose 5 umol kg e-1, at light dose 400 J cme-2, and at time period of 24 hr; + = Light edema; format: functional, organism-based; conditions: tested as the Zn salt or complex; outline: as §3
Mus musculus [8] = organism: Mus musculus; experiment: as §4; format: functional; conditions: tested as the Zn salt or complex; outline: as §2
Mus musculus [9] = experiment: Medium edema caused with EMT-6 tumor at drug dose 2 umol kg e-1, at light dose 400 J cme-2, and at time period of 24 hr.; format: functional, organism-based; conditions: tested as the Zn salt or complex; outline: as §3
Mus musculus [10] = experiment: Medium edema caused with EMT-6 tumor at drug dose 5 umol kg e-1, at light dose 300 J cme-2, and at time period of 24 hr.; ++ = Medium edema; format: functional, organism-based; conditions: tested as the Zn salt or complex; outline: as §3
Mus musculus [11] = organism: Mus musculus; experiment: Percent regression with EMT-6 Tumor in BALB/c mice at drug dose 5 umol kg e-1, at light dose 400 J cme-2, and at time period of 48 hr.; format: functional; outline: as §3
Mus musculus [12] = organism: Mus musculus; experiment: Percent necrosis with EMT-6 Tumor in BALB/c mice at drug dose 2 umol kg e-1, at light dose 400 J cme-2, and at time period of 24 hr.; format: functional; outline: as §3
Mus musculus [13] = organism: Mus musculus; experiment: Percent necrosis with EMT-6 Tumor in BALB/c mice at drug dose 5 umol kg e-1, at light dose 300 J cme-2, and at time period of 24 hr.; format: functional; outline: as §3
Mus musculus [14] = organism: Mus musculus; experiment: Percent necrosis with EMT-6 Tumor in BALB/c mice at drug dose 5 umol kg e-1, at light dose 400 J cme-2, and at time period of 48 hr.; format: functional; outline: as §3
Mus musculus [15] = organism: Mus musculus; experiment: Percent regression with EMT-6 Tumor in BALB/c mice at drug dose 2 umol kg e-1, at light dose 400 J cme-2, and at time period of 24 hr.; format: functional; outline: as §3
Mus musculus [16] = organism: Mus musculus; experiment: Percent regression with EMT-6 Tumor in BALB/c mice at drug dose 5 umol kg e-1, at light dose 300 J cme-2, and at time period of 24 hr.; format: functional; outline: as §3
Mus musculus [17] = organism: Mus musculus; experiment: Percent regression with EMT-6 Tumor in BALB/c mice at drug dose 5 umol kg e-1, at light dose 400 J cme-2, and at time period of 24 hr.; format: functional; outline: as §3
Mus musculus [18] = experiment: Medium edema caused with EMT-6 tumor at drug dose 2 umol kg e-1, at light dose 400 J cme-2, and at time period of 24 hr.; ++ = Medium edema; format: functional, organism-based; conditions: tested as the Zn salt or complex; outline: as §3
Mus musculus [19] = experiment: Medium edema caused with EMT-6 tumor at drug dose 5 umol kg e-1, at light dose 400 J cme-2, and at time period of 48 hr.; ++ = Medium edema; format: functional, organism-based; conditions: tested as the Zn salt or complex; outline: as §3
Mus musculus [20] = organism: Mus musculus; experiment: Percent necrosis with EMT-6 Tumor in BALB/c mice at drug dose 5 uMol kg e-1, at light dose 400 J cme-2, and at time period of 24 hr.; format: functional; outline: as §3
Mus musculus [21] = experiment: Medium edema caused with EMT-6 tumor at drug dose 2 umol kg e-1, at light dose 400 J cme-2, and at time period of 24 hr; ++ = Medium edema; format: functional, organism-based; conditions: tested as the Zn salt or complex; outline: as §3
Mus musculus [22] = experiment: Medium edema caused with EMT-6 tumor at drug dose 5 umol kg e-1, at light dose 400 J cme-2, and at time period of 48 hr; ++ = Medium edema; format: functional, organism-based; conditions: tested as the Zn salt or complex; outline: as §3
[23] = tested as the Zn salt or complex

SMILES | LD90 [1] | Necrosis response (Mus musculus [3]) | LD90 [4] | Regression response (Mus musculus [11]) | Necrosis response (Mus musculus [12]) | Necrosis response (Mus musculus [13]) | Necrosis response (Mus musculus [14]) | Regression response (Mus musculus [15]) | Regression response (Mus musculus [16]) | Regression response (Mus musculus [17]) | further results
O=S(=O)(O)c1ccc2c(c1)-c1nc-2nc2[n-]c(nc3nc(nc4[n-]c(n1)c1ccc(S(=O)(=O)O)cc41)-c1ccccc1-3)c1ccc(S(=O)(=O)O)cc21.[Zn+2] | 29 J cm**-2 | 12% | 5 J cm**-2 |  |  |  |  |  |  |  | Edema (Mus musculus [2]): Medium edema; Regression response (Mus musculus [5]): 0%
O=S(=O)(O)c1ccc2c(c1)-c1nc-2nc2[nH]c(nc3nc(nc4[nH]c(n1)c1ccc(S(=O)(=O)O)cc41)-c1nc(-c4ccccc4)c(-c4ccccc4)nc1-3)c1ccc(S(=O)(=O)O)cc21 |  |  |  |  |  |  |  |  |  |  | LD90 (Mus musculus [6]): > 30 J cm··-2; Edema (Mus musculus [7]): Light edema; Necrosis response (Mus musculus [3]; [23]): 25%; LD90 (Mus musculus [8]): 19.5 J cm··-2; Regression response (Mus musculus [5]; [23]): 0%
CC(C)(C)c1ccc2c(c1)-c1nc-2nc2[n-]c(nc3nc(nc4[n-]c(n1)c1cc(S(=O)(=O)O)ccc41)-c1cc(S(=O)(=O)O)ccc1-3)c1cc(S(=O)(=O)O)ccc21.[Zn+2] | >30 J cm**-2 | 100% | 2.5 J cm**-2 | 37% | 50% | 12% | 37% | 33% | 0% | 90% | Edema (Mus musculus [9]): Medium edema; Edema (Mus musculus [10]): Medium edema
O=S(=O)(O)c1ccc2c(c1)-c1nc-2nc2[n-]c(nc3nc(nc4[n-]c(n1)c1ccc(S(=O)(=O)O)cc41)-c1ccc(S(=O)(=O)O)cc1-3)c1ccc(S(=O)(=O)O)cc21.[Zn+2] | >30 J cm**-2 | 91% | 14 J cm**-2 | 38% | 12% |  | 50% | 12% |  |  | Edema (Mus musculus [18]): Medium edema; Edema (Mus musculus [19]): Medium edema; Regression response (Mus musculus [20]): 91%
CC(C)(C)c1ccc2cc3c(cc2c1)-c1nc-3nc2[n-]c(nc3nc(nc4[n-]c(n1)c1cc(S(=O)(=O)O)ccc41)-c1cc(S(=O)(=O)O)ccc1-3)c1cc(S(=O)(=O)O)ccc21.[Zn+2] | 21 J cm**-2 | 100% | 2.5 J cm**-2 | 87% | 60% | 71% | 87% | 60% | 43% | 86% | Edema (Mus musculus [21]): Medium edema; Edema (Mus musculus [22]): Medium edema
